Measured values published in ChEMBL document CHEMBL1129349, “Antiretroviral agents as inhibitors of both human immunodeficiency virus type 1 integrase and protease” (J Med Chem, 1996).

What was measured:
[1] = target: T1, Human immunodeficiency virus type 1 integrase (Human immunodeficiency virus 1, UniProt Q7ZJM1); assay: (§1) Inhibitory activity against HIV-1 integrase
Method in brief: (§2)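 Purified recombinant wild-type HIV-1 integrase, 200 nM final, preincubated with inhibitor for 30 min at 30 °C. Buffer: 25 mM MOPS pH 7.2, 7.5 mM MnCl2, 50 mM NaCl, 10% DMSO, 10% glycerol, BSA, DTT, 2-mercaptoethanol. Then 20 nM 5'-32P-labeled 21mer U5 duplex added for 60 min. Products run on denaturing 20% polyacrylamide gel and quantified by phosphorimager.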

[2] = target: T1, Human immunodeficiency virus type 1 integrase; assay: as §1; method in brief: as §2; remark: listed apart in the source
[3] = target: T2, Human immunodeficiency virus type 1 protease (Human immunodeficiency virus 1, UniProt Q72874); assay: Inhibitory activity against HIV-1 protease
DNA topoisomerase 1 = target: T3, DNA topoisomerase 1 (Homo sapiens, UniProt P11387); assay: Inhibitory activity against topoisomerase I.
T3 sequence (P11387 whole entry): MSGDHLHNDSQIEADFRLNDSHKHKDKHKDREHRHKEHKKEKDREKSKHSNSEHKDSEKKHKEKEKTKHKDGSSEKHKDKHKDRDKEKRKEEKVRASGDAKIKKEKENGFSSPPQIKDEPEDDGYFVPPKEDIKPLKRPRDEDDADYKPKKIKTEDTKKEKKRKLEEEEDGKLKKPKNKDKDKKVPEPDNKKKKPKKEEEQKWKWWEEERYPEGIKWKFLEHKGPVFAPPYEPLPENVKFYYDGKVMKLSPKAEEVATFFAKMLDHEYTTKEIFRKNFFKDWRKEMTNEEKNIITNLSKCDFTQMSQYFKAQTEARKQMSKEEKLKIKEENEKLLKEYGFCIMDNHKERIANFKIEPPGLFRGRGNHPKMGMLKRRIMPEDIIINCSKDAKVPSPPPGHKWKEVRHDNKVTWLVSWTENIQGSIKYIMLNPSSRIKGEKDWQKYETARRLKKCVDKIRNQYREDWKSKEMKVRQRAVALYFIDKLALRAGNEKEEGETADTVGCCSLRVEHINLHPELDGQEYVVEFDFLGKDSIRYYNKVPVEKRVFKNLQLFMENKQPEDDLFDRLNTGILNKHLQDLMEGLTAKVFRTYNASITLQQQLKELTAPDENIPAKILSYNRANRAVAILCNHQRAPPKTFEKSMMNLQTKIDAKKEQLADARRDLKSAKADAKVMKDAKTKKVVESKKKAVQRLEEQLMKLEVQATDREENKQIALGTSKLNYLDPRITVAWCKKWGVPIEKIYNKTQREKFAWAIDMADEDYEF
Method in brief: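 Eukaryotic topoisomerase I on a duplex oligonucleotide with a single strong cleavage site, 3'-end labeled with α-[32P]cordycepin. Scored both for induction of cleavable complexes and for blocking camptothecin-induced complexes. Stopped with 0.5% SDS, proteinase K 60 min at 50 °C, denaturing 16% PAGE.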

[4] = target: T2, Human immunodeficiency virus type 1 protease; assay: Inhibitory activity against HIV-1 Protease.
CCRF-CEM [5] = assay: Inhibitory activity against HIV-1 infected CEM cells; inactive; type: functional, cell-based, Homo sapiens
CCRF-CEM [6] = assay: Inhibitory activity against HIV-1 infected CEM cells.; type: functional, cell-based; conditions: Homo sapiens
[7] = system: Feline immunodeficiency virus; assay: Inhibitory activity against feline was measured immunodeficiency virus (FIV) using 3'-processing (3'-proc) assay..; type: functional
Method in brief: (§3)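 Recombinant FIV or SIV integrase, 600 nM final, preincubated 30 min at 30 °C with inhibitor in Mn2+/MOPS pH 7.2 buffer with 10% DMSO. 20 nM 5'-32P-labeled 21mer duplex added and incubated 60 min. The 3'-processed 19mer was resolved on denaturing 20% polyacrylamide gel and quantified by phosphorimager.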

[8] = target: T4, Human immunodeficiency virus type 2 integrase (Human immunodeficiency virus 2, UniProt P89582); assay: Inhibitory activity against HIV-2 Integrase was measured using 3'-processing (3'-proc) assay.
T4 sequence (P89582 whole entry): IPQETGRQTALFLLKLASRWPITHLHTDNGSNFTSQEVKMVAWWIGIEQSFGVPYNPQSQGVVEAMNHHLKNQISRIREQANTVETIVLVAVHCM
Method in brief: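 HIV-2 integrase, 200 nM final, preincubated 30 min at 30 °C with inhibitor in Mn2+/MOPS pH 7.2 buffer containing 10% DMSO. 3'-processing started with 20 nM 5'-32P-labeled 21mer duplex substrate and run 60 min more. Denaturing 20% PAGE, phosphorimager quantitation of the 19mer product.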

[9] = system: Simian immunodeficiency virus; assay: Inhibitory activity against simian was measured immunodeficiency virus (SIV) using 3'-processing (3'-proc); type: functional; method in brief: as §3

T1 sequence (Q7ZJM1 whole entry): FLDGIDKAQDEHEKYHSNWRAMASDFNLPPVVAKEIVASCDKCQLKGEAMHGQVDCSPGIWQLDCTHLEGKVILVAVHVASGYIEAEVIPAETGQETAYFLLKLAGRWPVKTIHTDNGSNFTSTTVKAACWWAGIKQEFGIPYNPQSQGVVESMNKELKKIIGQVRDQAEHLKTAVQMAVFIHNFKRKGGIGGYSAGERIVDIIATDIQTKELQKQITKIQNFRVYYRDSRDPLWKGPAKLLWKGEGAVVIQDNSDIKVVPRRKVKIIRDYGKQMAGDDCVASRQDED

IC50 [1] [µM]	IC50 [2] [µM]	IC50 [3] [µM]	Compound	other results
> 100	> 100		CC(C1=C(O)C(=O)c2ccccc2C1=O)C1=C(O)C(=O)c2ccccc2C1=O	
> 100	> 100	50	O=C1C(=O)c2ccccc2C(O)=C1CSc1ccc(Cl)cc1	
90	83		O=C1C(O)=C(C(CCc2ccccc2)C2=C(O)C(=O)c3ccccc3C2=O)C(=O)c2ccccc21	
> 100	> 100	13	O=c1oc2c(-c3ccccc3)cccc2c(O)c1-c1ccccc1	
> 100	> 100	> 100	O=C1Oc2ccccc2C(O)C1Cc1c(O)oc2ccccc2c1=O (configuration not stated)	
> 100	> 100	33	CCCCCCC/N=C1/C(=O)c2ccccc2C(O)=C1O	
> 100	> 100	> 100	O=C(NC1=C(Cl)C(=O)c2ccccc2C1=O)C(=O)c1c(O)c2ccccc2oc1=O	
60	92		CCOC(=O)C(C1=C(O)C(=O)c2ccccc2C1=O)C1=C(O)C(=O)c2ccccc2C1=O	
78	86		CC(=O)Nc1ccc(C(C2=C(O)C(=O)c3ccccc3C2=O)C2=C(O)C(=O)c3ccccc3C2=O)cc1	
> 100	> 100	> 100	O=C(c1ccc(Cl)cc1)c1c(O)c2ccccc2oc1=O	
72	> 100		O=C1C(O)=C(C(C#Cc2ccccc2)C2=C(O)C(=O)c3ccccc3C2=O)C(=O)c2ccccc21	
48	68		O=C1C(O)=C(C(C2=C(O)C(=O)c3ccccc3C2=O)c2ccccc2)C(=O)c2ccccc21	
> 100	> 100		CN(C)c1ccc(C(C2=C(O)C(=O)c3ccccc3C2=O)C2=C(O)C(=O)c3ccccc3C2=O)cc1	
> 100	> 100		CCOc1ccc(C(C2=C(O)C(=O)c3ccccc3C2=O)C2=C(O)C(=O)c3ccccc3C2=O)cc1OC	
> 100	> 100	8.5	O=C1C(=O)c2ccccc2C(O)=C1CCCC1CCC2CCCCC2C1 (configuration not stated)	
> 100	> 100	> 100	O=C(c1cccc([N+](=O)[O-])c1)c1c(O)oc2ccccc2c1=O	
> 100	> 100	> 100	COc1ccc2c(O)c(S(=O)(=O)c3ccc(C)cc3)c(=O)oc2c1	

IC50 [1] [µM]	IC50 [2] [µM]	IC50 [3] [µM]	Compound	other results
> 100	> 100	> 100	O=c1oc2cccc(O)c2c(O)c1Cc1ccccc1	
20	32		COc1cc(C(C2=C(O)C(=O)c3ccccc3C2=O)C2=C(O)C(=O)c3ccccc3C2=O)cc(Br)c1O	
40	37	24	O=C1C(O)=C(C(C2=C(O)C(=O)c3ccccc3C2=O)c2ccc(Cl)cc2Cl)C(=O)c2ccccc21	
> 100	> 100	> 100	CC(=O)c1cccc(NC(=O)C(=O)c2c(O)oc3ccccc3c2=O)c1	
> 100	> 100	> 100	Cc1ccc(S(=O)(=O)N/N=C(/CCN2CCCC2)CC(c2ccccc2)c2c(O)oc3ccccc3c2=O)cc1 (configuration not stated)	
> 100	> 100	> 100	COc1ccc2c(O)c(S(=O)(=O)c3ccc(Cl)cc3)c(=O)oc2c1	
2.7	7.5		O=C1C(O)=C(C(C2=C(O)C(=O)c3ccccc3C2=O)c2ccc(C(C3=C(O)C(=O)c4ccccc4C3=O)C3=C(O)C(=O)c4ccccc4C3=O)cc2)C(=O)c2ccccc21	IC50 (DNA topoisomerase 1): 60 µM; IC50 [4]: 0.75 µM; IC50 (CCRF-CEM [5]): Not Active
		> 100	O=C1C=C(O)C(=O)c2ccccc21 [LAWSONE]	
0.8	1.5		O=c1c(C(c2ccc(C(c3c(O)oc4ccccc4c3=O)c3c(O)oc4ccccc4c3=O)cc2)c2c(O)oc3ccccc3c2=O)c(O)oc2ccccc12	IC50 (CCRF-CEM [6]): 11.5 µM; IC50 (DNA topoisomerase 1): 10 µM; IC50 [7]: 2.2 µM; IC50 [8]: 1 µM; IC50 [4]: 1.7 µM; IC50 [9]: 2.3 µM
> 100	> 100		O=C1C(O)=C(C(C2=C(O)C(=O)c3ccccc3C2=O)c2ccc(Cl)cc2)C(=O)c2ccccc21	
56	92	3	O=C1C(=O)c2ccccc2C(O)=C1Cc1ccc(Cl)cc1	
> 100	> 100	> 100	O=C1C(=O)c2ccccc2C(O)=C1Sc1ccccc1	
> 100	> 100	> 100	O=C(SCc1c(O)c2ccccc2oc1=O)c1ccccc1	
100	80	21	O=C1Oc2ccccc2C(O)C1Sc1c(O)oc2ccccc2c1=O (configuration not stated)	
> 100	> 100		COc1cc(C(C2=C(O)C(=O)c3ccccc3C2=O)C2=C(O)C(=O)c3ccccc3C2=O)cc(OC)c1OC	
> 100	> 100	32	O=c1oc2ccccc2c(O)c1-c1ccccc1	
52	90		O=C1C(O)=C(C(C2=C(O)C(=O)c3ccccc3C2=O)c2ccc(Cl)c(Cl)c2)C(=O)c2ccccc21	

Compound	IC50 [1] [µM]	IC50 [2] [µM]	IC50 [3] [µM]	other results
CCOC(=O)C(c1c(O)c2ccccc2oc1=O)c1c(O)c2ccccc2oc1=O [ETHYL BISCOUMACETATE]	> 100	> 100	> 100	
O=c1c(C(c2ccc3c(c2)OCO3)c2c(O)oc3ccccc3c2=O)c(O)oc2ccccc12	18	47	30	
CC(C)c1cccc(C(C)C)c1NC(=O)C(=O)CC(=O)CC(c1ccccc1)c1c(O)oc2ccccc2c1=O (configuration not stated)	> 100	> 100	31	
CCCCCCc1cc2c(cc1O)OC(=O)C(C(c1ccccc1)c1c(O)oc3cc(O)c(CCCCCC)cc3c1=O)C2O (configuration not stated)	12	10.5	0.32	
